# The source made the active and inactive calls. The calls are words filed in the database; no cut-off is given here.
# Experiments:
# KB = test: Cytotoxicity against human KB cells assessed as growth inhibition after 3 days by sulforhodamine B assay; format: functional
# A549 = test: Cytotoxicity against human A549 cells assessed as growth inhibition after 3 days by sulforhodamine B assay; format: functional, cell-based
# Neutrophil [1] = test: Inhibition of fMLP/CB-activated human neutrophil degranulation assessed as inhibition of elastase release at 30 uM using MeO-Suc-Ala-Ala-Pro-Val-p-nitroanilide as a substrate after 5 mins relative to control; format: functional
# Outline: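 Isolated human neutrophils (dextran sedimentation, Ficoll Hypaque, hypotonic erythrocyte lysis; >98% viable by trypan blue) at 5×10^5/mL in Ca2+-free HBSS pH 7.4 with 100 μM MeO-Suc-Ala-Ala-Pro-Val-p-nitroanilide. Equilibrated 37 °C 2 min, compound 5 min, then activated with 100 nM fMLP plus 0.5 μg/mL CB. A405 monitored continuously. Expressed as % of initial elastase release rate in drug-free fMLP/CB control; mean ± S.E.M., n = 3–4.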
# HCT-8 = test: Cytotoxicity against human HCT8 cells assessed as growth inhibition after 3 days by sulforhodamine B assay; format: functional, cell-based
# Neutrophil [2] = test: Inhibition of fMLP/CB-stimulated superoxide anion generation in human neutrophils at 30 uM relative to control; format: functional
# Outline: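 Neutrophils isolated by dextran sedimentation, Ficoll Hypaque and hypotonic lysis, kept in Ca2+-free HBSS pH 7.4 at 4 °C. Given 0.5 mg/mL ferricytochrome c and 1 mM Ca2+, equilibrated 37 °C 2 min, compound 5 min. CB 1 μg/mL for 3 min, then 100 nM fMLP for 10 min. SOD-inhibitable ferricytochrome c reduction followed at 550 nm with stirring; mean ± S.E.M., n = 3–4.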
# DU-145 = test: Cytotoxicity against human DU145 cells assessed as growth inhibition after 3 days by sulforhodamine B assay; format: functional
# Neutrophil [3] = test: Inhibition of fMLP/CB-stimulated superoxide anion generation in human neutrophils; format: functional, cell-based
# Outline: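 Isolated human neutrophils (dextran sedimentation, Ficoll Hypaque, hypotonic lysis; >98% viable) with 0.5 mg/mL ferricytochrome c and 1 mM Ca2+, 37 °C 2 min, compound 5 min; CB 1 μg/mL 3 min, then 100 nM FMLP 10 min; SOD-inhibitable cytochrome c reduction followed continuously at 550 nm with stirring; mean ± S.E.M., n = 3–4; top concentration 30 μM.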
# Neutrophil [4] = test: Inhibition of fMLP/CB-activated human neutrophil degranulation assessed as inhibition of elastase release using MeO-Suc-Ala-Ala-Pro-Val-p-nitroanilide as a substrate after 5 mins; format: functional, cell-based
# Outline: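 Neutrophils from dextran sedimentation, Ficoll Hypaque centrifugation and hypotonic erythrocyte lysis (>98% viable by trypan blue), held in Ca2+-free HBSS pH 7.4 at 4 °C; 5×10^5/mL cells with 100 μM substrate equilibrated 37 °C 2 min, compound 5 min, then 100 nM FMLP plus 0.5 μg/mL CB; A405 monitored continuously; expressed as % of initial rate in drug-free activated control; mean ± S.E.M., n = 3–4; top concentration 30 μM.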
SMILES,growth inhibition (GI) (KB),growth inhibition (GI) (A549),inhibition at 30 µM (Neutrophil [1]) [%],growth inhibition (GI) (HCT-8),inhibition at 30 µM (Neutrophil [2]) [%],growth inhibition (GI) (DU-145),IC50 (Neutrophil [3]) [µM],GI50 (KB; 72 h) [µg/mL],"GI50 (DU-145; DU-145, 72 h) [µg/mL]",IC50 (Neutrophil [4]) [µM]
CC(C)=CCC[C@](C)(O[C@@H]1O[C@H](CO)[C@@H](O)[C@H](O)[C@H]1O)[C@H]1CC[C@]2(C)[C@@H]1[C@H](O)C[C@@H]1[C@@]3(C)CC[C@H](O[C@@H]4O[C@H](CO)[C@@H](O)[C@H](O)[C@H]4O[C@@H]4O[C@H](CO)[C@@H](O)[C@H](O)[C@H]4O)C(C)(C)[C@@H]3CC[C@]12C [GINSENOSIDE RD],inactive,inactive,2.88,inactive,-3.54,inactive,–,–,–,–
CC(C)=CC/C=C(\C)[C@H]1CC[C@]2(C)[C@@H]1[C@H](O)C[C@@H]1[C@@]3(C)CC[C@H](O[C@@H]4O[C@H](CO)[C@@H](O)[C@H](O)[C@H]4O[C@@H]4O[C@H](CO)[C@@H](O)[C@H](O)[C@H]4O)C(C)(C)[C@@H]3CC[C@]12C,inactive,inactive,–,inactive,–,inactive,–,–,–,–
CC(C)=CCC[C@@](C)(O)[C@H]1CC[C@]2(C)[C@@H]1[C@H](O)C[C@@H]1[C@@]3(C)CC[C@H](O[C@@H]4O[C@H](CO)[C@@H](O)[C@H](O)[C@H]4O[C@@H]4O[C@H](CO)[C@@H](O)[C@H](O)[C@H]4O)C(C)(C)[C@@H]3CC[C@]12C,inactive,inactive,–,inactive,–,inactive,–,–,–,–
CC(C)=CCC[C@](C)(O)[C@H]1CC[C@]2(C)[C@@H]1[C@H](O)C[C@@H]1[C@@]3(C)CC[C@H](O)C(C)(C)[C@@H]3[C@@H](O[C@@H]3O[C@H](CO)[C@@H](O)[C@H](O)[C@H]3O[C@@H]3O[C@H](CO)[C@@H](O)[C@H](O)[C@H]3O)C[C@]12C [GINSENOSIDE RF],inactive,inactive,29.5,inactive,8.94,inactive,–,–,–,–
CC(C)=CCC[C@](C)(O)[C@H]1CC[C@]2(C)[C@@H]1[C@H](O)C[C@@H]1[C@@]3(C)CC[C@H](O[C@@H]4O[C@H](CO)[C@@H](O)[C@H](O)[C@H]4O[C@@H]4O[C@H](CO)[C@@H](O)[C@H](O)[C@H]4O)C(C)(C)[C@@H]3CC[C@]12C,inactive,inactive,–,inactive,–,inactive,–,–,–,–
CC1(C)CC[C@]2(C(=O)O[C@@H]3O[C@H](CO)[C@@H](O)[C@H](O)[C@H]3O)CC[C@]3(C)C(=CC[C@@H]4[C@@]5(C)CC[C@H](O[C@@H]6O[C@H](C(=O)O)[C@@H](O[C@@H]7O[C@@H](CO)[C@H](O)[C@H]7O)[C@H](O)[C@H]6O)C(C)(C)[C@@H]5CC[C@]43C)[C@@H]2C1,inactive,inactive,27.6,inactive,14.6,inactive,–,–,–,–
CC(C)=CCC[C@](C)(O[C@@H]1O[C@H](CO[C@@H]2O[C@H](CO)[C@@H](O)[C@H](O)[C@H]2O)[C@@H](O)[C@H](O)[C@H]1O)[C@H]1CC[C@]2(C)[C@@H]1[C@H](O)C[C@@H]1[C@@]3(C)CC[C@H](O[C@@H]4O[C@H](CO)[C@@H](O)[C@H](O)[C@H]4O[C@@H]4O[C@H](CO)[C@@H](O)[C@H](O)[C@H]4O)C(C)(C)[C@@H]3CC[C@]12C [GINSENOSIDE RB1],inactive,inactive,7.36,inactive,10.8,inactive,–,–,–,–
CC[C@H](CC[C@@H](C)[C@H]1CC[C@H]2[C@@H]3CC=C4C[C@@H](O[C@@H]5O[C@H](CO)[C@@H](O)[C@H](O)[C@H]5O)CC[C@]4(C)[C@H]3CC[C@]12C)C(C)C [SITOGLUSIDE],inactive,inactive,21.7,inactive,7.45,inactive,–,–,–,–
CC1(C)CC[C@]2(C(=O)O[C@@H]3O[C@H](CO)[C@@H](O)[C@H](O)[C@H]3O)CC[C@]3(C)C(=CC[C@@H]4[C@@]5(C)CC[C@H](O[C@@H]6O[C@H](C(=O)O)[C@@H](O[C@H]7O[C@@H](CO)[C@H](O)[C@H]7O)[C@H](O[C@@H]7O[C@H](CO)[C@@H](O)[C@H](O)[C@H]7O)[C@H]6O)C(C)(C)[C@@H]5CC[C@]43C)[C@@H]2C1 [STIPULEANOSIDE R2],inactive,inactive,23.7,inactive,0.78,inactive,–,–,–,–
CC(C)=CCC[C@](C)(O[C@@H]1O[C@H](CO)[C@@H](O)[C@H](O)[C@H]1O)[C@H]1CC[C@]2(C)[C@@H]1[C@H](O)C[C@@H]1[C@@]3(C)CC[C@H](O)C(C)(C)[C@@H]3[C@@H](O[C@@H]3O[C@H](CO)[C@@H](O)[C@H](O)[C@H]3O)C[C@]12C [GINSENOSIDE RG1],inactive,inactive,19,inactive,14.1,inactive,–,–,–,–
CC(C)(O)[C@@H]1CC[C@@](C)([C@H]2CC[C@]3(C)[C@@H]2[C@H](O)C[C@@H]2[C@@]4(C)CC[C@H](O)C(C)(C)[C@@H]4[C@@H](O[C@@H]4O[C@H](CO)[C@@H](O)[C@H](O)[C@H]4O[C@@H]4O[C@H](CO)[C@@H](O)[C@H](O)[C@H]4O)C[C@]23C)O1,inactive,inactive,-4.95,inactive,7.4,inactive,–,–,–,–
CCCCOC(=O)[C@H]1O[C@@H](O[C@H]2CC[C@]3(C)[C@H]4CC=C5[C@@H]6CC(C)(C)CC[C@]6(C(=O)O[C@@H]6O[C@H](CO)[C@@H](O)[C@H](O)[C@H]6O)CC[C@@]5(C)[C@]4(C)CC[C@H]3C2(C)C)[C@H](O[C@@H]2OC[C@@H](O)[C@H](O)[C@H]2O)[C@@H](O)[C@@H]1O,inactive,inactive,20,inactive,–,inactive,21.2,–,–,–
COC(=O)[C@H]1O[C@@H](O[C@H]2CC[C@]3(C)[C@H]4CC=C5[C@@H]6CC(C)(C)CC[C@]6(C(=O)O[C@@H]6O[C@H](CO)[C@@H](O)[C@H](O)[C@H]6O)CC[C@@]5(C)[C@]4(C)CC[C@H]3C2(C)C)[C@H](O)[C@@H](O)[C@@H]1O[C@@H]1O[C@@H](CO)[C@H](O)[C@H]1O,inactive,inactive,27.5,inactive,–,inactive,19.7,–,–,–
C/C(=C/CC[C@](C)(O)[C@H]1CC[C@]2(C)[C@@H]1[C@H](O)C[C@@H]1[C@@]3(C)CC[C@H](O)C(C)(C)[C@@H]3[C@@H](O[C@@H]3O[C@H](CO)[C@@H](O)[C@H](O)[C@H]3O[C@@H]3O[C@H](CO)[C@@H](O)[C@H](O)[C@H]3O)C[C@]12C)CO [PANAJAPONOL A],–,Active,42,Active,20.3,–,–,6.3,7.3,–
CC1(C)CC[C@]2(C(=O)O[C@@H]3O[C@H](CO)[C@@H](O)[C@H](O)[C@H]3O)CC[C@]3(C)C(=CC[C@@H]4[C@@]5(C)CC[C@H](O)C(C)(C)[C@@H]5CC[C@]43C)[C@@H]2C1,inactive,inactive,–,inactive,43.6,inactive,–,–,–,9.64
